Assay results reported in ChEMBL document CHEMBL4622927, “6,6'-Aryl trehalose analogs as potential Mincle ligands” (Bioorg Med Chem, 2020).
Active and inactive are the calls of the source. The calls are words filed in the database; no cut-off is given here.

Tests used:
[1] = target: T1, C-type lectin domain family 4 member E (Homo sapiens) (UniProt Q9ULY5); test: Agonist activity at human Mincle receptor expressed in HEK cells cotransfected with NF-kappaB SEAP reporter gene assessed as increase in production of SEAP measured after 18 to 24 hrs by SEAP reporter gene-based spectrophotometric method; type: cell-based
T1 sequence (whole entry): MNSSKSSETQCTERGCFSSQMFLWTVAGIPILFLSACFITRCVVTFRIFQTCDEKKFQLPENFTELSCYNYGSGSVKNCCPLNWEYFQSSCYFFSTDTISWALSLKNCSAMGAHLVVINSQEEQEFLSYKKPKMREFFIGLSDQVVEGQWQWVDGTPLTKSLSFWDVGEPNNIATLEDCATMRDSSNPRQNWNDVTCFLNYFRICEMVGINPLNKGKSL
Procedure, shortened: (§1)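 Compounds serially diluted in EtOH; 10x final concentration coated on well bottoms and solvent evaporated >1 h. HEK-Blue hMincle cells with NF-κB-driven SEAP reporter, grown in DMEM/10% FBS with blasticidin, puromycin and CLR selection, added at 3 × 10^5 cells/well. 18–24 h at 37 °C. HEK-Blue Detection, OD 620–655 nm, fold change over vehicle; n=3. HEK null cells as counter-screen.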

PBMC = test: Induction of IL-6 production in human PBMC measured after 18 to 24 hrs at 0.01 to 100 uM by ELISA; type: functional, cell-based
Procedure, shortened: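 Freshly Ficoll-isolated PBMCs from healthy adult donors, in RPMI with 5% autologous plasma and counted as viable cells by trypan blue, added to wells with compounds serially diluted in ethanol and dried on. Incubation 18–24 h at 37 °C/5% CO2. Supernatant IL-6 measured by ELISA, read at 450 nm; n=3 independent donors, mean ± SEM.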

[2] = target: T1, C-type lectin domain family 4 member E (Homo sapiens); test: Agonist activity at human Mincle receptor expressed in HEK cells cotransfected with NF-kappaB SEAP reporter gene assessed as increase in production of SEAP at 20 uM measured after 18 to 24 hrs by SEAP reporter gene-based spectrophotometric method; type: cell-based; procedure, shortened: as §1

Activity [1] | Activity [2] | SMILES | Activity (PBMC)
Dose-dependent effect | – | O=C(OC[C@H]1O[C@H](O[C@H]2O[C@H](COC(=O)c3c(C(F)(F)F)cccc3C(F)(F)F)[C@@H](O)[C@H](O)[C@H]2O)[C@H](O)[C@@H](O)[C@@H]1O)c1c(C(F)(F)F)cccc1C(F)(F)F | Active
Dose-dependent effect | – | CCCCCCCCCCCCCCCCCCCCCC(=O)OC[C@H]1O[C@H](O[C@H]2O[C@H](COC(=O)CCCCCCCCCCCCCCCCCCCCC)[C@@H](O)[C@H](O)[C@H]2O)[C@H](O)[C@@H](O)[C@@H]1O | –
– | Active | O=C(Cc1ccccc1C(F)(F)F)OC[C@H]1O[C@H](O[C@H]2O[C@H](COC(=O)Cc3ccccc3C(F)(F)F)[C@@H](O)[C@H](O)[C@H]2O)[C@H](O)[C@@H](O)[C@@H]1O | inactive
Dose-dependent effect | – | COc1ccc(C(F)(F)F)cc1C(=O)OC[C@H]1O[C@H](O[C@H]2O[C@H](COC(=O)c3cc(C(F)(F)F)ccc3OC)[C@@H](O)[C@H](O)[C@H]2O)[C@H](O)[C@@H](O)[C@@H]1O | inactive
Dose-dependent effect | – | O=C(OC[C@H]1O[C@H](O[C@H]2O[C@H](COC(=O)c3ccccc3C(F)(F)F)[C@@H](O)[C@H](O)[C@H]2O)[C@H](O)[C@@H](O)[C@@H]1O)c1ccccc1C(F)(F)F | Active

Continued, compound first:

SMILES | Activity [1] | Activity [2] | Activity (PBMC)
COc1ccc(C(=O)OC[C@H]2O[C@H](O[C@H]3O[C@H](COC(=O)c4ccc(OC)cc4C(F)(F)F)[C@@H](O)[C@H](O)[C@H]3O)[C@H](O)[C@@H](O)[C@@H]2O)c(C(F)(F)F)c1 | – | – | inactive
Cc1ccc(C(=O)OC[C@H]2O[C@H](O[C@H]3O[C@H](COC(=O)c4ccc(C)cc4C(F)(F)F)[C@@H](O)[C@H](O)[C@H]3O)[C@H](O)[C@@H](O)[C@@H]2O)c(C(F)(F)F)c1 | – | – | inactive
O=C(OC[C@H]1O[C@H](O[C@H]2O[C@H](COC(=O)c3cccc(C(F)(F)F)c3O)[C@@H](O)[C@H](O)[C@H]2O)[C@H](O)[C@@H](O)[C@@H]1O)c1cccc(C(F)(F)F)c1O | – | – | inactive
O=C(OC[C@H]1O[C@H](O[C@H]2O[C@H](COC(=O)c3cc(C(F)(F)F)ccc3O)[C@@H](O)[C@H](O)[C@H]2O)[C@H](O)[C@@H](O)[C@@H]1O)c1cc(C(F)(F)F)ccc1O | – | – | inactive
O=C(OC[C@H]1O[C@H](O[C@H]2O[C@H](COC(=O)c3cc([N+](=O)[O-])cc([N+](=O)[O-])c3)[C@@H](O)[C@H](O)[C@H]2O)[C@H](O)[C@@H](O)[C@@H]1O)c1cc([N+](=O)[O-])cc([N+](=O)[O-])c1 | – | – | Active
